Source: PubChem BioAssay (several laboratories)
Shown are actives, neighbours in structure and some others; about 1.6% of the full set was active somewhere.
PAD4 FP inh = human PAD4 inhibitors, primary screen, biochemical, fluorescence polarization, 1536-well format | Protein-arginine deiminase type-4 (Homo sapiens), Q9UM07 | recombinant PAD4, RCA probe fluorescence polarization | inhibition, % at 6.36 µM | actives 0.41% (n = 330,000);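 active means percent inhibition above a cutoff equal to the mean of all tested compounds plus 3 SD, cut at about 15% in these data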;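 further: 0% = PAD4 with RCA probe and DMSO and 100% = probe without PAD4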
GSTO1 counter = inhibitors of recombinant GSTO1, primary screen, counter-screen for RBBP9 inhibitor project, biochemical, fluorescence polarization; Glutathione S-transferase omega-1 (Homo sapiens), P78417; activity-based probe fluorescence polarization; inhibition, % at 5.96 µM; actives 1.1% (n = 300,000);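 active means inhibition above the campaign mean inhibition plus 3 SD, cut at about 35% in these data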;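 further: 0% = GSTO1-1 with DMSO and 100% = wells lacking GSTO1-1 enzyme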
SUMO HTRF inh = inhibitors of in vitro SUMOylation cascade, primary screen, biochemical, HTRF, uHTS. inhibition, % at 35 µM. AID 2006, 2009. HTRF SUMOylation assay, SAE1/SAE2 + UBC9. actives 0.36% (n = 290,000); in the data active means inhibition above about 50%, passing the limit was not always enough
Target sequence (P63279 whole entry, looked up): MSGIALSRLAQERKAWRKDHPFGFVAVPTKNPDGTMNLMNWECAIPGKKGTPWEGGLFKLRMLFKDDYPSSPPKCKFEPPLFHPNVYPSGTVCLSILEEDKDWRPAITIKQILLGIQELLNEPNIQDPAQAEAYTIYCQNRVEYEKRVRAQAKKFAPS
JMJD2C inh = inhibitors of GASC-1 histone demethylase, primary screen, biochemical, fluorescence, DELFIA europium; inhibition, % at 2.35 µM; AID 2099, 2009; Lysine-specific demethylase 4C (Homo sapiens), Q9H3R0; actives 0.069% (n = 330,000); GST-JMJD2C(1-420) H3K9me3 demethylation;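 active means more than half of a compound's replicate wells show inhibition beyond 50%, single wells judged on their own value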;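 further: signal counts dimethyl H3K9 product captured on neutravidin plate; 0% = median of DMSO wells and 100% = 0.3 times that DMSO median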
TDP2 absorb = human TDP2 enzyme inhibitors, primary screen, biochemical, epi absorbance, recombinant enzyme | Tyrosyl-DNA phosphodiesterase 2 (Homo sapiens), O95551 | T5PNP hydrolysis, p-nitrophenol absorbance 415 nm | inhibition, % at 12.8 µM | actives 0.34% (n = 370,000) | AID 720702, 2013;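 active means inhibition above the mean of all tested compounds plus 3 SD, set per campaign, cut at about 25% in these data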;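 further: 0% = DMSO with enzyme and 100% = buffer with substrate but no TDP2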
Target sequence (O95551 whole entry, looked up): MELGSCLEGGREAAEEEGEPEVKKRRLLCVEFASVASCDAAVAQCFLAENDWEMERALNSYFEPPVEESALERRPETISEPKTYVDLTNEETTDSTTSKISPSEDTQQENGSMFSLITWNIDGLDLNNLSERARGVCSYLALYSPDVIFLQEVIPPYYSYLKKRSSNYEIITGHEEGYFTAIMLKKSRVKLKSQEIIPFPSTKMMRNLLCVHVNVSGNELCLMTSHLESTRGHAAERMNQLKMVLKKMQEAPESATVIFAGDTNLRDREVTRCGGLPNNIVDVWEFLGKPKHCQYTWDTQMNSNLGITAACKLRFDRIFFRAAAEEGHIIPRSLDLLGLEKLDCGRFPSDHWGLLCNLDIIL
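Assay system: Recombinant human TDP2 | Quantity: 120 nM TDP2 per well | Incubation: 2 h at 37 °C | Signal: Epi absorbance | Evaluation: Percent inhibition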
Apaf-1 inh = inhibitors of human Apaf-1 apoptosome, primary screen, biochemical, DEVD-Rh110 fluorescence, uHTS. AID 489030, 2010. reconstituted apoptosome caspase-3 activity. inhibition, % at 20 µM. actives 0.71% (n = 330,000). Apoptotic protease-activating factor 1 (Homo sapiens), O14727; active means inhibition of at least 40% at 20 µM;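 further: plate controls were DMSO wells for no effect and DEVD-CHO caspase inhibitor wells for full effect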
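Material: cell-free apoptosome with Apaf-1, procaspase-3 and caspase-9; Buffer or medium: Hepes pH 7.5 with detergent and BSA; Reagent: cytochrome c trigger plus (Z-DEVD)2-Rh110 caspase-3 substrate; Times: compound with Apaf-1, dATP, procaspase-3 30 min, then 50 min reaction, room temperature; Technique: Rh110 fluorescence intensity.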
GSTO1 inh conf = GSTO1 inhibitor hit confirmation, counter-screen for RBBP9 inhibitor project, biochemical, fluorescence polarization, triplicate; shares compounds with GSTO1 counter; recombinant GSTO1, probe fluorescence polarization; inhibition, % at 5.96 µM; actives 54% (n = 2,400);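 active means inhibition above the primary screen's cutoff, its mean inhibition plus 3 SD, cut at about 35% in these data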;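 further: loss of polarization as inhibitors block binding of rhodamine sulfonate ester activity probe; 0% = GSTO1 with DMSO and 100% = wells lacking GSTO1 enzyme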
Starred values were filed as active, the others as inactive.

Screening CC(C)(C)n1nnnc1C1CN=C(c2ccccc2)c2ccccc2N1 (configuration not stated) returned TDP2 absorb -0.4.
Screening Cc1ccccc1-n1c(O)c(C=Nc2ccc(N(C)C)cc2)c(=O)[nH]c1=O returned PAD4 FP inh 9.1, GSTO1 counter 45.2*, SUMO HTRF inh -14.0, JMJD2C inh 16.7, TDP2 absorb 7.8, Apaf-1 inh 24.4 and GSTO1 inh conf 5.5.
Screening O=C1C2CC=CCC2C(=O)N1SC(Cl)(Cl)Cl (configuration not stated) returned TDP2 absorb -2.0.
`c1ccc(Cc2cnc(N3CCNCC3)nc2)cc1` gave TDP2 absorb 5.6.
Screening Cn1cc(C=C2C(=O)NC(=O)NC2=O)c2ccccc21 returned PAD4 FP inh -2.6, GSTO1 counter -0.4, SUMO HTRF inh 13.7, JMJD2C inh 0.4, TDP2 absorb 7.0 and Apaf-1 inh 3.7.
Screening CCOC(=O)CC[C@@H]1CC[C@]2(CCCN(Cc3ccncc3)C2)O1 returned TDP2 absorb 4.9.
COc1cc(/C=C/c2nc3ccccc3c(=O)n2-c2cccc(O)c2)ccc1O was read as PAD4 FP inh -4.1, GSTO1 counter -2.8, SUMO HTRF inh 51.3*, JMJD2C inh -5.0, TDP2 absorb -8.5 and Apaf-1 inh -13.3.
CN(C)[C@@H]1C(=O)C(C(N)=O)=C(O)[C@@]2(O)C(=O)C3=C(O)c4c(O)cccc4[C@@](C)(O)[C@H]3C[C@@H]12 was read as PAD4 FP inh -0.2, GSTO1 counter 65.8*, JMJD2C inh -9.7 and Apaf-1 inh 3.5.
Screening COc1cc(/C=C/c2nc3ccccc3c(=O)n2-c2ccccc2O)ccc1O returned PAD4 FP inh 1.3, GSTO1 counter -15.0, SUMO HTRF inh -9.1, JMJD2C inh -5.2, TDP2 absorb -1.2 and Apaf-1 inh 12.2.
For Cc1ccccc1NC(=O)CCl the results were PAD4 FP inh 4.3, GSTO1 counter 62.9*, SUMO HTRF inh -3.8, JMJD2C inh 6.1, TDP2 absorb 5.2, Apaf-1 inh -4.5 and GSTO1 inh conf 78.2*.
`N#Cc1ccc(NC(=S)N2Cc3cc(Br)ccc3-n3nncc3C2)cc1` gave TDP2 absorb -9.5.
`CC(C)(C)NC(=O)CN1C(=O)[C@@H](Cc2c[nH]c3ccccc23)N=C(c2ccccc2)c2ccccc21` gave TDP2 absorb -11.9.
`CCN(CC)C(=O)c1ccc2c(c1)C1C=CCC1C(C(=O)O)N2` (configuration not stated) gave SUMO HTRF inh 29.2, JMJD2C inh -12.3, TDP2 absorb 8.0 and Apaf-1 inh 32.5.
`Cc1ccc(CN2C(=O)NC(=O)C3(Cc4c(nc5ccccn5c4=O)N4CCCCCC43)C2=O)cc1` (configuration not stated) gave PAD4 FP inh 7.2, GSTO1 counter 35.5*, SUMO HTRF inh 17.9, JMJD2C inh -2.7, TDP2 absorb 4.9 and Apaf-1 inh 33.9.
For CCCCn1c(N)c(C(=O)NCCN2CCOCC2)c2nc3ccccc3nc21 the results were PAD4 FP inh -4.4, GSTO1 counter -0.9, SUMO HTRF inh 44.5, JMJD2C inh 14.9, TDP2 absorb 0.9 and Apaf-1 inh 36.6.
Screening O=C1OCCC1C(=O)c1ccccc1 (configuration not stated) returned TDP2 absorb 2.9.
For CCN(CC)C(=O)c1ccc2c(c1)C1C(Cl)C(Sc3ccccc3[N+](=O)[O-])CC1C(C(=O)O)N2 (configuration not stated) the results were PAD4 FP inh -1.5, GSTO1 counter 52.4*, SUMO HTRF inh 49.0, JMJD2C inh -0.5, Apaf-1 inh 25.4 and GSTO1 inh conf 48.6*.
CC[C@@H]1C[C@H]2CC[C@H](O2)[C@H](C)C(=O)O[C@@H](C)C[C@@H]2CC[C@@H](O2)[C@@H](C)C(=O)O[C@H](C)C[C@H]2CC[C@H](O2)[C@H](C)C(=O)O[C@@H](C)C[C@@H]2CC[C@@H](O2)[C@@H](C)C(=O)O1 was read as TDP2 absorb 6.7.
`CC1=NN(c2ccccc2)C(=O)C1/C=C1/C(=O)NC(=O)N(c2cc(C)cc(C)c2)C1=O` (configuration not stated) gave PAD4 FP inh 15.9*, GSTO1 counter 18.2, SUMO HTRF inh 11.2, JMJD2C inh 8.1, TDP2 absorb 20.5 and Apaf-1 inh -1.0.
`c1ccc(CCN2CCC3CCNC3C2)cc1` (configuration not stated) gave TDP2 absorb -4.1.
`O=c1[nH]c(O)c(N=Nc2ccc(S(=O)(=O)N3CCOCC3)cc2)c(=O)[nH]1` gave PAD4 FP inh -4.8, GSTO1 counter 37.9*, SUMO HTRF inh 2.8, JMJD2C inh 0.6, TDP2 absorb -2.3, Apaf-1 inh -7.3 and GSTO1 inh conf 46.1*.
`C=CCn1c(C)c(C=C2C(=O)NC(=O)NC2=O)c2ccccc21` gave PAD4 FP inh -0.5, GSTO1 counter 32.5, SUMO HTRF inh 19.0, JMJD2C inh 50.1*, TDP2 absorb 16.1 and Apaf-1 inh 7.6.
O=C1NC(=O)C(C(CC(=O)c2ccccc2)c2ccccc2)C(=O)N1 (configuration not stated) was read as PAD4 FP inh -2.4, GSTO1 counter 6.9, SUMO HTRF inh 10.7, JMJD2C inh 53.1*, TDP2 absorb -2.4 and Apaf-1 inh -2.9.
For CC(C)CCNC(=O)c1c(N)n(CC2CCCO2)c2nc3ccccc3nc12 (configuration not stated) the results were PAD4 FP inh -16.7, GSTO1 counter 54.3*, SUMO HTRF inh 98.6, JMJD2C inh 8.4, TDP2 absorb -0.7, Apaf-1 inh 91.3* and GSTO1 inh conf 57.1*.
